Screening data: PubChem BioAssay, several laboratories
WT yeast gro inh = growth inhibition of WT yeast, mitochondrial fusion screen; inhibition, % at 10 µM; 190,000 tested, 2.1% active; mitochondrial fusion phenotypic screen, WT strain; in the data active = inhibition above about 58%; tested in S. cerevisiae
ABCG2 inh = human ABCG2 inhibition, ABCB1 as counter-screen; 190,000 tested, 0.1% active; inhibition, % at 6.6 µM; Q9UNQ0; IgMXP3 cells, JC-1 efflux, flow cytometry;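 active = inhibition above 80%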
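Incubation: cells with compound and JC-1, 10 min at 25 °C, rotating, no wash / Test system: IgMXP3 (ABCG2) plus far-red-tagged CCRF-Adr (ABCB1) cells / Compound dosing: one concentration, 6.6 µM final / Also added: JC-1 fluorescent substrate / Evaluation: efflux inhibition in percent versus controls / Detection: flow cytometry, 530 nm JC-1 signal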
MEKK3 PB1 HTS = raises or lowers MEK5 binding to the human MEKK3 PB1 domain; binding response (% of control), % at 10 µM; bead-based flow cytometry, Alexa488-MEK5 binding to MEKK3; actives lie on both sides; 0 = blocked by unlabeled MEK5, 100 = vehicle; 290,000 tested, 1.4% active; AID 1529; Q99759;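 active = binding response more than 3 SD above or below the average of its plate-row segment, actives on both sides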;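 also: Alexa488 bead fluorescence after subtracting the streptavidin-only scavenger bead signal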
MEKK2mut PB1 HTS = signal of MEK5 binding to mutant human MEKK2 PB1 domain; 290,000 tested, 0.35% active; bead flow cytometry, Alexa488-MEK5 binding to MEKK2 mutant; percent response, % at 10 µM; AID 1530; in the data active = percent response above about 24%, passing the limit was not always enough
ABCB1 block = inhibitors of human ABCB1 transporter, ABCG2 counter-screen. P08183. CCRF-Adr cells, JC-1 efflux, flow cytometry. inhibition, % at 6.6 µM. 190,000 tested, 0.067% active. AID 1326; in the data active = inhibition above about 40%;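 also: higher value means more JC-1 retained so stronger ABCB1 efflux block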
Target sequence (P08183 whole entry, looked up): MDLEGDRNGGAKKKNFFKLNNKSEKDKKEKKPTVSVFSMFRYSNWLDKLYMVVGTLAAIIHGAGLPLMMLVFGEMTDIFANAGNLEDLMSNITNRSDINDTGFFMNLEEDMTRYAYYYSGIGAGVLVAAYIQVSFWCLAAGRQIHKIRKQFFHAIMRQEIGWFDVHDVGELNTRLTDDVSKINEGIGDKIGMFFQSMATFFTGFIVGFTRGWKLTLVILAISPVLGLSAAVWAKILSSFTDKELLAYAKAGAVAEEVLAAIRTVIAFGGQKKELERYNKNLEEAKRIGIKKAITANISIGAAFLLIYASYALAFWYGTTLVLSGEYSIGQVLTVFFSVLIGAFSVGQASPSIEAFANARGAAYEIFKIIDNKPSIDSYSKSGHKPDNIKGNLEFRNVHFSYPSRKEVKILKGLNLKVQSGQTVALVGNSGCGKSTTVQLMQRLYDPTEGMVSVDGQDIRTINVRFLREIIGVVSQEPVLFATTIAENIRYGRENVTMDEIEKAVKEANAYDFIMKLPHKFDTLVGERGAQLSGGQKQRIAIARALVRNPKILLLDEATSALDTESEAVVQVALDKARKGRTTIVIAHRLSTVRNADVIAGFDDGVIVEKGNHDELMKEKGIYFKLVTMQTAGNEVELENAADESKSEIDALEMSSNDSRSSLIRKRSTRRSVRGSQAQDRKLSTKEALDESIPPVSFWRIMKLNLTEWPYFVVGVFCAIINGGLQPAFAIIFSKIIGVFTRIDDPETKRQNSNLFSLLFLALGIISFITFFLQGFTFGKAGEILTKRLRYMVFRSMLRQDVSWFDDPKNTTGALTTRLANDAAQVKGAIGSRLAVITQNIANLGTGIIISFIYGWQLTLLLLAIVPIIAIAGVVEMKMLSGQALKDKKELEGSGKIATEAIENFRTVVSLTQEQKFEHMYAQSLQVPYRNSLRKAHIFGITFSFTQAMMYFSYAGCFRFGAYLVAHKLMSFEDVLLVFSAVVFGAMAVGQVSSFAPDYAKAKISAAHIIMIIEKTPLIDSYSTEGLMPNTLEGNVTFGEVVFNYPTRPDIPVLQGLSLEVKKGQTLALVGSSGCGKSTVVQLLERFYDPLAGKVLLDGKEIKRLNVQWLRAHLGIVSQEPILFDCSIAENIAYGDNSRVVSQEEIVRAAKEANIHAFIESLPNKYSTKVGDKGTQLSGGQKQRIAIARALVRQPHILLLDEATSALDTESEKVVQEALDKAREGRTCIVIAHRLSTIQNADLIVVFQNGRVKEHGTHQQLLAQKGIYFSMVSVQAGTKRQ
MEKK2 WT-MEK5 = raises or lowers MEK5 binding to wildtype human MEKK2 PB1 domain; Q9Y2U5; bead flow cytometry, Alexa488-MEK5 binding to MEKK2 WT; actives lie on both sides; 290,000 tested, 1.1% active; binding response (% of control), % at 10 µM; in the data active = binding response below about 67% or above about 130%
Each line names hits and unclear results; the compound was inactive in the other large screens; [ ] = remark or other dose. Most compounds without a hit are left out; they make up all but 3.5% or so of the library.

COC(=O)CCc1c(C)c(C(=O)c2ccc(F)cc2)c2ccccn12	none
COC(=O)[C@@]1(Cc2ccc(OC)cc2)[C@@H]2C(=CC(=O)[C@H]2CC(=O)C(=O)N(C)C)CN1C(=O)c1ccccc1	none
COC(=O)c1c(NC(=O)CN2CCC3(O)CCCCC3C2c2cc(OC)ccc2OC)sc(C)c1C (configuration not stated)	WT yeast gro inh 74
COc1ccccc1NS(=O)(=O)c1cc(NC(=O)Nc2ccc(Cl)cc2Cl)ccc1N1CCCCC1	none
COc1ccccc1CNC(=S)Nc1cc(C)ccc1C	WT yeast gro inh 66
Cc1ncc([N+](=O)[O-])n1CC(=O)Nc1ccccc1	none
CCC1CSC(Nc2ccc(C(=O)/C=C/c3ccc(OC)c(OC)c3)cc2)=N1 (configuration not stated)	WT yeast gro inh 64
CC(C)(C)[C@@H]1C=C(C(=O)N2CCN(Cc3ccc4c(c3)OCO4)CC2)O[C@H](OCc2ccc(CO)cc2)C1	WT yeast gro inh 94
Cc1ccc(S(=O)(=O)Nc2ccc3oc(=O)sc3c2)c(C)c1	WT yeast gro inh 61
O=C(N/N=C1\C2CN3CCN(C2)CC1(c1ccccc1)C3)c1ccc(F)cc1	none
COC(=O)/C=C1/S/C(=N/N=C/c2ccc(N(C)C)cc2)NC1=O	none
COc1cccc(OC)c1C(=O)NC(C)C12CC3CC(CC(C3)C1)C2 (configuration not stated)	WT yeast gro inh 62
C#CCOCCOCCOCCNc1nc(N2CCN(C(=O)[C@H](C)n3cc(CCCN=C(N)N)nn3)CC2)nc(N2CCN(C(=O)[C@H](CCCCN)n3cc(CCCC)nn3)CC2)n1	none
c1ccc(-c2noc(-c3ccc4ccccc4c3)n2)nc1	none
C=CCOc1ccc(/C=N/NC(=O)C(=O)Nc2ccccn2)cc1OC	none
CC(C)(C)c1ccc(-c2nc(-c3ccncc3)no2)cc1	WT yeast gro inh 62
O=C1CCN(S(=O)(=O)c2ccccc2)CCN1CCOCc1cccc(F)c1	none (no result: WT yeast gro inh, ABCG2 inh, ABCB1 block)
Cc1cc[n+](CC(=O)c2ccc(NC(=O)c3ccccc3)cc2)cc1	none
Cc1ccc2c(c1)S/C(=C/c1ccc[n+](C)c1)N2CCO	none
COCCNCC(O)CON=C1c2ccccc2-c2ccccc21 (configuration not stated)	none
CCOC(=O)c1cc2c(ccn2C)n1Cc1cc(C)ccc1C	WT yeast gro inh 67
O=C(Nc1nc(-c2ccccn2)cs1)c1cc(Cl)ccc1[N+](=O)[O-]	WT yeast gro inh 69.7
Cc1cccc(C(=O)Nc2ccc(C)c(OC(=O)c3cccc(C)c3)c2)c1	MEKK3 PB1 HTS 2.0[inhibitor], MEKK2 WT-MEK5 -2.0[inhibitor]
Cc1ccc(C)c(N2CCN(C(=O)Cc3cn(C)c4ccccc34)CC2)c1	WT yeast gro inh 63
COc1cccc(N2C(=O)C(c3ccccc3)=C(c3nc4ccccc4s3)C2NC(C)=O)c1 (configuration not stated)	WT yeast gro inh 70
Cn1cc(CN2CCCC(C(=O)c3ccc(-c4ccccc4)c(F)c3)C2)cn1 (configuration not stated)	none
Cc1ccc(NC(=S)N(Cc2ccco2)C(C)c2cccs2)c(Cl)c1 (configuration not stated)	WT yeast gro inh 66.1
CCSc1nnc(NC(=O)COc2ccc3ccccc3c2)s1	WT yeast gro inh 84
CN(C)NC(=S)NC1(C)CCS(=O)(=O)C1 (configuration not stated)	none (no result: WT yeast gro inh, ABCG2 inh, ABCB1 block)
CC1=C/C(=N\NC(=S)NCCc2ccccc2)CC(C)(C)C1	WT yeast gro inh 70
C/C=C/C(=O)Nc1nnc(-c2ccccc2C)s1	none
O=C(NCC(=O)N1CCN(S(=O)(=O)/C=C/c2ccccc2)CC1)c1ccc(Cl)cc1	none (no result: WT yeast gro inh, ABCG2 inh, ABCB1 block)
CC(C)N(Cc1nc(-c2ccc(Cl)cc2)no1)C(=O)CCC1CCCC1	WT yeast gro inh 67.4
Cc1nc(N2N=C3/C(=C/c4ccc(F)cc4)CCCC3C2c2ccc(F)cc2)sc1C(=O)N(C)C (configuration not stated)	WT yeast gro inh 74 (no result: MEKK3 PB1 HTS, MEKK2mut PB1 HTS, MEKK2 WT-MEK5)
O=C(Nc1nnc(C2CC2)o1)c1ccc(S(=O)(=O)N2CCc3ccccc3C2)cc1	WT yeast gro inh 63.8
CCCC(=O)NC(=S)Nc1cccc(Cl)c1N1CCCCC1	WT yeast gro inh 60
COc1ccc2cc(C(=O)C3CCCN(C(=O)/C=C/c4ccccn4)C3)ccc2c1 (configuration not stated)	none
Cc1ccc(NS(=O)(=O)c2cc(C(=O)Nc3cccc([N+](=O)[O-])c3)ccc2C)cc1	WT yeast gro inh 64.2
COc1ccc(S(=O)(=O)N2CCN(C(=O)c3ccc(C)o3)CC2)cc1	none (no result: WT yeast gro inh, ABCG2 inh, ABCB1 block)
O=[N+]([O-])c1ccc(-c2csc3[n+]2CCS3)cc1	WT yeast gro inh 72
COc1ccccc1-n1cc([C@@H]2C[C@H]3CN(c4ccccc4)C(=O)[C@]34CCCN24)cn1	MEKK2mut PB1 HTS 138
Cc1ccc(C(=O)NCC(=O)O)o1	none
COc1ccccc1N1CCN(C(=O)c2c(-c3c(F)cccc3Cl)noc2C)CC1	none (no result: WT yeast gro inh, ABCG2 inh, ABCB1 block)
CCCNC(=O)Cn1c(=O)/c(=C\c2ccc(-c3cccc([N+](=O)[O-])c3)o2)s/c1=C\C(=O)C(C)(C)C	none
COc1ccccc1N1CCN(C(=O)CSc2nnc3c4ccccc4nc(Cc4ccccc4)n23)CC1	none
CCOc1ccc(NC(=S)NC(C)CCc2ccccc2)cc1 (configuration not stated)	WT yeast gro inh 61.1
O=C(O)CC(CC(=O)N1CCN(C(=O)c2ccco2)CC1)c1ccccc1 (configuration not stated)	none (no result: WT yeast gro inh, ABCG2 inh, ABCB1 block)
O=C(CSc1nnc(Cc2cc(=O)[nH]c(=O)[nH]2)n1-c1ccccc1)NCC1CCCO1 (configuration not stated)	none
c1ccc2c(-c3nc(-c4ccncc4)no3)cccc2c1	none
O=C1c2ccccc2C(=O)N1CC#CCN1CCN(C(c2ccccc2)c2ccccc2)CC1	WT yeast gro inh 68
CC(C)(C)c1ccc(CSc2nnc(-c3ccccn3)n2Cc2ccco2)cc1	WT yeast gro inh 64 (no result: MEKK3 PB1 HTS, MEKK2mut PB1 HTS, MEKK2 WT-MEK5)
CC1=NOC(=O)/C1=C\c1ccc(-c2ccc(Cl)cc2Cl)o1	WT yeast gro inh 85 (no result: MEKK3 PB1 HTS, MEKK2mut PB1 HTS, MEKK2 WT-MEK5)
Cc1ccc2nc(-c3ccc(NC(=O)CNC4CC4)cc3)sc2c1	WT yeast gro inh 59
Nc1nc2ccccc2n1C(=O)c1cccs1	none
CNc1nc(SCc2ccc(C)cc2)nc2c1CCCC2	WT yeast gro inh 67
CCOC(=O)c1sc(NC(=O)/C=C/c2cnn(C)c2C)c(C(=O)OC(C)C)c1C	WT yeast gro inh 59
COc1ccccc1/C=C/CN1CCC(n2nccc2NC(=O)CCc2ccccc2)CC1	MEKK2 WT-MEK5 138.0 (no result: WT yeast gro inh, ABCG2 inh, ABCB1 block)
O=C(CSc1nnc(Cc2cc(=O)[nH]c(=O)[nH]2)n1-c1ccc(Cl)cc1)NCC1CCCO1 (configuration not stated)	MEKK2 WT-MEK5 8.0
COC(=O)c1c(NC(=O)CN2CCC3(O)CCCCC3C2c2ccc(F)cc2)sc(C)c1C (configuration not stated)	WT yeast gro inh 59
Cc1ccc(O)c(CCc2ccc(O)cc2)n1	none
COc1ccc(-c2nc3ccccn3c2CN2CCN(c3ccccc3F)CC2)cc1	WT yeast gro inh 82
O=C(NN=C1c2ccccc2-c2ccccc21)c1cccc(Br)c1	none
